How the values were obtained:
[1] = target: Sodium-dependent dopamine transporter (Rattus norvegicus, UniProt P23977); experiment: Displacement of [3H]GBR-12935 from dopamine transporter (DAT) in rat brain membranes; format: cell membranes
Summary of the method: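 Rat striatum crude membranes (100 µg protein) in sodium hydrogenocarbonate buffer pH 7.5 with 0.01% BSA. [3H]GBR-12935 1 nM (Kd 1.6 nM). Competitor 10^-5 to 10^-10 M. Incubation 37 °C, 1 h, then glass fiber filtration, ice-cold wash, beta counting. Nonspecific binding with 10^-6 M mazindol. Run in duplicate. Ki by Cheng-Prusoff.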

[2] = target: Norepinephrine transporter (Rattus norvegicus, UniProt Q9WTR4); experiment: Displacement of [3H]nisoxetine from norepinephrine transporter (NET) in rat brain membranes; format: cell membranes
Summary of the method: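 Rat frontoparietal cortex crude membranes in 50 mM Tris-HCl pH 7.4, 120 mM NaCl, 5 mM KCl. [3H]nisoxetine 0.5 nM (Kd 1.3 nM). Competitor 10^-5 to 10^-10 M. Incubation 2 °C, 5 h, then filtration, wash, beta counting. Nonspecific binding with 10^-6 M desipramine. Run in duplicate. Ki from IC50 by Cheng-Prusoff.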

[3] = target: Sodium-dependent serotonin transporter (Rattus norvegicus, UniProt P31652); experiment: Displacement of [3H]- paroxetine from serotonin transporter (5-HTT) in rat brain membranes; format: cell membranes
Summary of the method: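 Rat frontoparietal cortex crude membranes in 50 mM Tris-HCl pH 7.4 with 120 mM NaCl, 5 mM KCl. [3H]paroxetine 0.5 nM (Kd 0.5 nM). Competitor 10^-5 to 10^-10 M. Incubation 22 °C, 1 h, then glass fiber filtration, ice-cold wash, beta counting. Nonspecific binding with 10^-6 M fluvoxamine. Run in duplicate. Ki from IC50 by Cheng-Prusoff.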

[4] = target: Monoamine transporters; serotonin & dopamine (Rattus norvegicus) (UniProt P31652+P23977); experiment: Selectivity index for serotonin and dopamine transporters; format: protein assay
[5] = target: Monoamine transporters; Norepininephrine & dopamine (Rattus norvegicus) (UniProt P23977+Q9WTR4); experiment: Selectivity index for norepinephrine and dopamine transporters; format: protein assay

Sequence of Sodium-dependent serotonin transporter (P31652 whole entry): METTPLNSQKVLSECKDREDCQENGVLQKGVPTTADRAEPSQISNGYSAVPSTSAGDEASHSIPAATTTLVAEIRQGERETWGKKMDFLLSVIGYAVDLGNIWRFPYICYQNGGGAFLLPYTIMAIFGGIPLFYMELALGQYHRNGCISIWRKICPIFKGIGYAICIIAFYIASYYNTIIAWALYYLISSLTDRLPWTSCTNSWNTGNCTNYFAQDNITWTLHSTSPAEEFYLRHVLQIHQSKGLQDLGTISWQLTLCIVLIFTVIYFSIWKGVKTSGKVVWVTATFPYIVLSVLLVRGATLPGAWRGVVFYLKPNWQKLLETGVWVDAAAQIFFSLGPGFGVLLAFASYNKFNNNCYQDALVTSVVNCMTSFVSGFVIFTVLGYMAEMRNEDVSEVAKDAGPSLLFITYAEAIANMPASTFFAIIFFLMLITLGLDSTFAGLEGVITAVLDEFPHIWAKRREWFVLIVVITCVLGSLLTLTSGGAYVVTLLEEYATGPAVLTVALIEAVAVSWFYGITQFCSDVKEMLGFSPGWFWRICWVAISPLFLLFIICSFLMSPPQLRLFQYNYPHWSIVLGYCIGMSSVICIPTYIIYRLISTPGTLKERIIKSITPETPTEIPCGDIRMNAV
Sequence of Norepinephrine transporter (Q9WTR4 whole entry): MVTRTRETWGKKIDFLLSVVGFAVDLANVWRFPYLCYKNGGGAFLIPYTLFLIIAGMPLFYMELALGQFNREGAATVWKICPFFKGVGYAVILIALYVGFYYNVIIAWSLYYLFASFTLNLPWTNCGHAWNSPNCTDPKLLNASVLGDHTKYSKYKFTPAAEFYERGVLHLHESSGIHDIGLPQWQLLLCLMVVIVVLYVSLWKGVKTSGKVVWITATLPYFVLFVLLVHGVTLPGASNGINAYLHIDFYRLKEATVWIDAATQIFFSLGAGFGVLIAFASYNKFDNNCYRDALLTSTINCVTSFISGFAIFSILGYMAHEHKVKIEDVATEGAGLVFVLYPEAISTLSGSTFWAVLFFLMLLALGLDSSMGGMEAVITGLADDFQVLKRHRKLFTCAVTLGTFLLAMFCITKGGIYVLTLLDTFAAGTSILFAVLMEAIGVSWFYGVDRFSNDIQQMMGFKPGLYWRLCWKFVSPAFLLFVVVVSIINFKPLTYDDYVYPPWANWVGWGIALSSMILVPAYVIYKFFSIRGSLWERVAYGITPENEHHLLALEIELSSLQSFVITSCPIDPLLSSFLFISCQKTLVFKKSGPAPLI
Sequence of Monoamine transporters; serotonin & dopamine (Rattus norvegicus) (P23977 whole entry, looked up): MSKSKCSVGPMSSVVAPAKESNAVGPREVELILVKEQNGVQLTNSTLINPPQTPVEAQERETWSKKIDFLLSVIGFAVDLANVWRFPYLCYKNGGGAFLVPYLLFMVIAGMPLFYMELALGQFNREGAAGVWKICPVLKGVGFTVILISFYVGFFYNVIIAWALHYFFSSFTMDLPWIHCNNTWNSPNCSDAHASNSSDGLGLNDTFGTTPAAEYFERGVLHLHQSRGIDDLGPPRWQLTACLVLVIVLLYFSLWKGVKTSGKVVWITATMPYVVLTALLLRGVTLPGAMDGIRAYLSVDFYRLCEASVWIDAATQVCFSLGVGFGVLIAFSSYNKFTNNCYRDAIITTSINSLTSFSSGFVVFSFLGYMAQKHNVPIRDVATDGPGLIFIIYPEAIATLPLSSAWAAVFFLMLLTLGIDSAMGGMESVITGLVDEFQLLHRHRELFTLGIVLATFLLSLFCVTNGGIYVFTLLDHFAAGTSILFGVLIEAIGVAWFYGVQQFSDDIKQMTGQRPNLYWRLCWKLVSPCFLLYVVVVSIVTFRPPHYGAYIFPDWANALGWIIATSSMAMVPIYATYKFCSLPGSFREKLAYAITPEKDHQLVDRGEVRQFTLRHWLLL
Sequence of Monoamine transporters; serotonin & dopamine (Rattus norvegicus) (P31652 whole entry, looked up): as the sequence (P31652 whole entry) above
Sequence of Sodium-dependent dopamine transporter (P23977 whole entry): as the sequence (P23977 whole entry, looked up) above

| SMILES | Ki [1] [nM] | Ki [2] [nM] | Ki [3] [nM] | Selectivity [4] | Selectivity [5] |
| --- | --- | --- | --- | --- | --- |
| COC(=O)[C@@H]1C2CCC(C[C@@H]1c1ccc(I)cc1)N2Cc1ccccc1 (stereo not given in full) | 42 | 600 | 100 | 2.3 | 14.2 |
| C=C(Br)CN1C2CC[C@@H]1CC(c1ccc(I)cc1)[C@@H]2C(=O)OC (stereo not given in full) | 30 | > 1000 | 200 | 6.6 | > 33 |
| COC(=O)[C@@H]1C2CC[C@H](C[C@@H]1c1ccc(I)cc1)N2C | 27 | 80 | 3 | 0.1 | 2.9 |
| COC(=O)[C@H]1C(c2ccc(I)cc2)C[C@H]2CCC1N2Cc1ccccc1C (stereo not given in full) | 93 | > 1000 | 225 | 2.4 | > 10.6 |
| C/C=C/CN1C2CC[C@@H]1CC(c1ccc(I)cc1)[C@@H]2C(=O)OC (stereo not given in full) | 15 | 400 | 75 | 5 | 26.6 |
| COC(=O)[C@H]1C(c2ccc(C(C)C)cc2)C[C@H]2CCC1N2C/C=C/I (stereo not given in full) | 500 | > 1000 | 450 | 0.9 | > 2 |
| C#CCN1C2CC[C@@H]1CC(c1ccc(I)cc1)[C@@H]2C(=O)OC (stereo not given in full) | 14 | > 1000 | 100 | 7.1 | > 71 |
| COC(=O)[C@@H]1C2CCC(C[C@@H]1c1ccc(C)cc1)N2C/C=C/I (stereo not given in full) | 17 | > 1000 | 500 | 29.4 | > 58 |
| COC(=O)[C@H]1C(c2ccccc2)C[C@H]2CCC1N2C/C=C/I (stereo not given in full) | 113 | > 1000 | 100 | 0.8 | > 8.8 |
| CCCc1ccc(C2C[C@H]3CCC([C@H]2C(=O)OC)N3C/C=C/I)cc1 (stereo not given in full) | 500 | 750 | 300 | 0.6 | 1.5 |
| COC(=O)[C@@H]1C2CCC(C[C@@H]1c1ccc(Cl)c(Cl)c1)N2C/C=C/I (stereo not given in full) | 29 | 500 | 50 | 1.7 | 17.2 |
| COC(=O)[C@H]1C(c2ccc(I)cc2)C[C@H]2CCC1N2C/C=C/I (stereo not given in full) | 30 | 295 | 960 | 32 | 9.8 |

From ChEMBL document CHEMBL1130003, “Synthesis and ligand binding of nortropane derivatives: N-substituted 2beta-carbomethoxy-3beta-(4'-iodophenyl)nortropane and N-(3-iodoprop-(2E)-enyl)-2beta-carbomethoxy-3beta-(3',4'-disubstituted phenyl)nortropane. New high-affinity and selective compounds for the dopamine transporter” (J Med Chem, 1997)
